Results: publication PMC8602434 (Drugs in R&D, 2021)

Test: Healthy volunteers, single-dose arm, sc
Assay type: in vivo
Settings: human; for half-life: t½
Procedure, shortened: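 Double-blind single abdominal sc injection at 0.1, 0.5, 1, 3 or 5 mg versus placebo. Cohorts of six or eight subjects; the 0.1 mg cohort had 4 active and 2 placebo. Serial blood sampling to 48 h post-dose. Plasma assayed by validated bioanalytical method. Noncompartmental analysis: Cmax, tmax, t½, AUC (linear trapezoidal to last quantifiable concentration), AUC∞, CL/F. AEs recorded.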

[1] = both, plasma, sc, 0.1 mg, single 0.1 mg sc, mean (SD), n=4
[2] = both, plasma, sc, 0.5 mg, single 0.5 mg sc, mean (SD), n=4
[3] = both, plasma, sc, 1 mg, single 1.0 mg sc, mean (SD), n=6
[4] = both, plasma, sc, 3 mg, single 3.0 mg sc, median, n=6
[5] = both, plasma, sc, 5 mg, single 5.0 mg sc, mean (SD), n=6
[6] = single 0.1 mg sc, geometric mean, n=4
[7] = single 0.1 mg sc, mean (SD), n=4
[8] = single 0.5 mg sc, geometric mean, n=2
[9] = single 0.5 mg sc, geometric mean, n=4

For `CCCC[C@H](NC(C)=O)C(=O)N[C@H]1CCC(=O)NC[C@@H](C(=O)N[C@@H](Cc2c[nH]c3ccccc23)C(N)=O)NC(=O)[C@H](CCCNC(=N)N)NC(=O)[C@@H](Cc2ccccc2)NC(=O)[C@H](Cc2c[nH]cn2)NC1=O` [PL8177], which AUC(0-t) (both, plasma, sc, 0.1 mg) is on record?
The AUC(0-t) was 2.7 ng·h/mL.

What about the tmax (both, plasma, sc, 0.1 mg) of the same compound?
The tmax was 0.6 h.

What about the AUC(0-inf) [1] of the same compound?
Its AUC(0-inf) is 3.5 ng·h/mL.

What about the CL/F (both, plasma, sc, 0.1 mg, CL/F, single 0.1 mg sc, mean (SD), n=4) of the same compound?
Its CL/F is 497 mL/min.

And the Cmax (both, plasma, sc, 0.1 mg, Cmax, single 0.1 mg sc, mean (SD), n=4)?
The Cmax was 2.3 ng/mL.

What about the Vd/F (both, plasma, sc, 0.1 mg, Vd/F, single 0.1 mg sc, mean (SD), n=4) of the same compound?
The Vd/F was 36.1 L.

And the half-life [1]?
Its half-life is 0.9 h.

And the AUC(0-t) (both, plasma, sc, 0.5 mg)?
Its AUC(0-t) is 19.9 ng·h/mL.

And the tmax (both, plasma, sc, 0.5 mg)?
Its tmax is 0.5 h.

What about the AUC(0-inf) [2] of the same compound?
Its AUC(0-inf) is 22.4 ng·h/mL.

What about the CL/F (both, plasma, sc, 0.5 mg, CL/F, single 0.5 mg sc, mean (SD), n=4) of the same compound?
The CL/F was 477 mL/min.

And the Cmax (both, plasma, sc, 0.5 mg, Cmax, single 0.5 mg sc, mean (SD), n=4)?
The Cmax was 8.2 ng/mL.

What about the Vd/F (both, plasma, sc, 0.5 mg, Vd/F, single 0.5 mg sc, mean (SD), n=2) of the same compound?
Its Vd/F is 74.4 L.

And the half-life [2]?
The half-life was 2.8 h.

What about the AUC(0-t) (both, plasma, sc, 1 mg) of the same compound?
Its AUC(0-t) is 40.3 ng·h/mL.

And the tmax (both, plasma, sc, 1 mg)?
Its tmax is 0.6 h.

And the AUC(0-inf) [3]?
Its AUC(0-inf) is 46.2 ng·h/mL.

What about the CL/F (both, plasma, sc, 1 mg, CL/F, single 1.0 mg sc, mean (SD), n=6) of the same compound?
The CL/F was 382 mL/min.

And the Cmax (both, plasma, sc, 1 mg, Cmax, single 1.0 mg sc, mean (SD), n=6)?
Its Cmax is 17.4 ng/mL.

What about the Vd/F (both, plasma, sc, 1 mg, Vd/F, single 1.0 mg sc, mean (SD), n=3) of the same compound?
Its Vd/F is 173 L.

And the Vd/F (both, plasma, sc, 1 mg, Vd/F, single 1.0 mg sc, median, n=3)?
The Vd/F was 186 L.

What about the half-life [3] of the same compound?
The half-life was 6.7 h.

And the AUC(0-t) (both, plasma, sc, 3 mg)?
The AUC(0-t) was 137 ng·h/mL.

What about the AUC(0-inf) [4] of the same compound?
The AUC(0-inf) was 163 ng·h/mL.

What about the CL/F (both, plasma, sc, 3 mg, CL/F, single 3.0 mg sc, mean (SD), n=6) of the same compound?
Its CL/F is 322 mL/min.

And the CL/F (both, plasma, sc, 3 mg, CL/F, single 3.0 mg sc, median, n=6)?
Its CL/F is 307 mL/min.

What about the Cmax (both, plasma, sc, 3 mg, Cmax, single 3.0 mg sc, median, n=6) of the same compound?
The Cmax was 49.1 ng/mL.

And the Vd/F (both, plasma, sc, 3 mg, Vd/F, single 3.0 mg sc, mean (SD), n=4)?
The Vd/F was 375 L.

What about the Vd/F (both, plasma, sc, 3 mg, Vd/F, single 3.0 mg sc, median, n=4) of the same compound?
The Vd/F was 394 L.

What about the half-life (both, plasma, sc, 3 mg, single 3.0 mg sc, geometric mean, n=6) of the same compound?
The half-life was 15.2 h.

And the half-life (both, plasma, sc, 3 mg, single 3.0 mg sc, mean (SD), n=6)?
Its half-life is 19.5 h.

And the half-life [4]?
The half-life was 12.3 h.

And the AUC(0-t) (both, plasma, sc, 5 mg)?
Its AUC(0-t) is 226 ng·h/mL.

And the tmax (both, plasma, sc, 5 mg)?
Its tmax is 0.8 h.

And the AUC(0-inf) [5]?
The AUC(0-inf) was 240 ng·h/mL.

And the CL/F (both, plasma, sc, 5 mg, CL/F, single 5.0 mg sc, mean (SD), n=6)?
Its CL/F is 355 mL/min.

And the Cmax (both, plasma, sc, 5 mg, Cmax, single 5.0 mg sc, mean (SD), n=6)?
The Cmax was 87.8 ng/mL.

And the Vd/F (both, plasma, sc, 5 mg, Vd/F, single 5.0 mg sc, mean (SD), n=6)?
Its Vd/F is 502 L.

What about the half-life [5] of the same compound?
Its half-life is 16.3 h.

And the “Median time for last measurable concentration” value (from here on “Median time”) (0.1-mg dose)?
The value was 2 h.

And the “Median time” value (0.5-mg dose)?
The value was 6 h.

What about the “Median time” value (1-mg dose) of the same compound?
Its value is 16 h.

And the “Median time” value (3-mg dose)?
The value was 30 h.

And the “Median time” value (5-mg dose)?
The value was 48 h.

What about the “AUC0–t” value [6] of the same compound?
Its value is 2.6 ng·h/mL.

And the “AUC∞” value [6]?
Its value is 3.4 ng·h/mL.

What about the “AUC∞/dose” value [6] of the same compound?
Its value is 34.2 ng·h/mL/mg.

What about the CL/F [6] of the same compound?
The CL/F was 487 mL/min.

What about the Cmax [6] of the same compound?
Its Cmax is 2.2 ng/mL.

What about the Cmax/dose [6] of the same compound?
Its Cmax/dose is 22.1 ng/mL/mg.

What about the t½ [6] of the same compound?
Its t½ is 0.8 h.

What about the “AUC∞/dose” value [7] of the same compound?
The value was 34.9 (7.82) ng·h/mL/mg.

What about the Cmax/dose [7] of the same compound?
Its Cmax/dose is 23.4 (10.1) ng/mL/mg.

And the “AUC0–t” value (single 0.1 mg sc, median, n=4)?
The value was 2.6 ng·h/mL.

What about the “AUC∞” value (single 0.1 mg sc, median, n=4) of the same compound?
The value was 3.5 ng·h/mL.

What about the “AUC∞/dose” value (single 0.1 mg sc, median, n=4) of the same compound?
Its value is 35.3 ng·h/mL/mg.

What about the CL/F (single 0.1 mg sc, median, n=4) of the same compound?
Its CL/F is 475 mL/min.

What about the Cmax (single 0.1 mg sc, median, n=4) of the same compound?
Its Cmax is 1.9 ng/mL.

What about the Cmax/dose (single 0.1 mg sc, median, n=4) of the same compound?
The Cmax/dose was 18.9 ng/mL/mg.

And the Vd/F (single 0.1 mg sc, median, n=4)?
The Vd/F was 36.6 L.

And the t½ (single 0.1 mg sc, median, n=4)?
The t½ was 0.8 h.

What about the “AUC∞/dose” value [8] of the same compound?
The value was 50.4 ng·h/mL/mg.

What about the Vd/F [8] of the same compound?
Its Vd/F is 74.1 L.

What about the “AUC0–t” value [9] of the same compound?
Its value is 16.8 ng·h/mL.

And the “AUC∞” value [9]?
The value was 19.4 ng·h/mL.

What about the CL/F [9] of the same compound?
The CL/F was 430 mL/min.

What about the Cmax [9] of the same compound?
Its Cmax is 7.6 ng/mL.

What about the Cmax/dose [9] of the same compound?
Its Cmax/dose is 15.3 ng/mL/mg.

What about the t½ [9] of the same compound?
The t½ was 2.6 h.

What about the “AUC∞/dose” value (single 0.5 mg sc, mean (SD), n=2) of the same compound?
Its value is 59.9 (45.8) ng·h/mL/mg.

And the Cmax/dose (single 0.5 mg sc, mean (SD), n=4)?
Its Cmax/dose is 16.4 (7.5) ng/mL/mg.

What about the “AUC∞/dose” value (single 0.5 mg sc, median, n=2) of the same compound?
Its value is 59.9 ng·h/mL/mg.

What about the Vd/F (single 0.5 mg sc, median, n=2) of the same compound?
Its Vd/F is 74.4 L.

What about the “AUC0–t” value (single 0.5 mg sc, median, n=4) of the same compound?
Its value is 13.3 ng·h/mL.

And the “AUC∞” value (single 0.5 mg sc, median, n=4)?
Its value is 15 ng·h/mL.

What about the CL/F (single 0.5 mg sc, median, n=4) of the same compound?
Its CL/F is 560 mL/min.

What about the Cmax (single 0.5 mg sc, median, n=4) of the same compound?
Its Cmax is 7.2 ng/mL.
